Experimental data from EPA's CvTdb concentration-time database.

How the values were obtained:
Hamster [1] = experiment: concentration in plasma after dosing; conditions: dosed: 2,4-Dichlorophenoxyacetic acid, Male, Syrian Golden
Method in brief: (§1)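 Data points giving concentration or amount against time came from published in vivo toxicokinetic studies and from two structured collections. PubMed searching, classifier screening and manual review located the studies. Most points were digitised from plot screenshots using WebPlotDigitizer, the rest were copied from tables, and all keep their reported units.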

Hamster [2] = experiment: concentration in plasma after dosing; conditions: dosed: 2,4-Dichlorophenoxyacetic acid, 40 mg/kg, oral, Male, Syrian Golden
Method in brief: as §1

Mouse [3] = experiment: concentration in plasma after dosing; conditions: 3 h; dosed: 2-Hydroxy-4-methoxybenzophenone; 50 mg/kg; iv; Female; B6C3F1
Mouse [4] = experiment: concentration in plasma after dosing; conditions: 3 h; dosed: 2-Hydroxy-4-methoxybenzophenone; 50 mg/kg; iv; Female; B6C3F1; remark: listed apart in the source
Rat [5] = experiment: concentration in plasma after dosing; conditions: 0.25 h; dosed: 2-Hydroxy-4-methoxybenzophenone; 500 mg/kg; oral; Female; F344
Mouse [6] = experiment: concentration in plasma after dosing; conditions: 2 h; dosed: 2-Hydroxy-4-methoxybenzophenone; 50 mg/kg; iv; Male; B6C3F1
Rat [7] = experiment: concentration in plasma after dosing; conditions: dosed: 2-Hydroxy-4-methoxybenzophenone, 500 mg/kg, oral, Female, F344
Rat [8] = experiment: concentration in plasma after dosing; conditions: dosed: Methyleugenol, 37 mg/kg, oral, Female, F344/N
Rat [9] = experiment: concentration in plasma after dosing; conditions: dosed: Methyleugenol, 37 mg/kg, iv, Female, F344
Rat [10] = experiment: concentration in kidney after dosing; conditions: 24 h; dosed: Perfluorohexane-1-sulphonic acid – potassium salt; 16 mg/kg; oral; Female; F344
Rat [11] = experiment: concentration in brain after dosing; conditions: 48 h; dosed: Perfluorohexane-1-sulphonic acid – potassium salt; 16 mg/kg; oral; Female; Harlan Sprague Dawley
Rat [12] = experiment: concentration in brain after dosing; conditions: 3 h; dosed: Perfluorohexane-1-sulphonic acid – potassium salt; 16 mg/kg; oral; Female; Harlan Sprague Dawley
Rat [13] = experiment: concentration in liver after dosing; conditions: 6 h; dosed: Perfluorohexane-1-sulphonic acid – potassium salt; 16 mg/kg; oral; Female; Harlan Sprague Dawley
Rat [14] = experiment: concentration in plasma after dosing; conditions: 1.5 h; dosed: Primidone; 80 mg/kg; oral; Female; F344
Rat [15] = experiment: concentration in plasma after dosing; conditions: 0.25 h; dosed: Primidone; 30 mg/kg; oral; Female; F344
Rat [16] = experiment: concentration in plasma after dosing; conditions: 0.25 h; dosed: Primidone; 30 mg/kg; oral; Male; F344
Rat [17] = experiment: concentration in plasma after dosing; conditions: 3 h; dosed: Primidone; 80 mg/kg; oral; Female; F344
Rat [18] = experiment: concentration in plasma after dosing; conditions: 12 h; dosed: Primidone; 130 mg/kg; oral; Male; Harlan Sprague Dawley
Rat [19] = experiment: concentration in plasma after dosing; conditions: 1.5 h; dosed: Primidone; 30 mg/kg; oral; Male; F344
Rat [20] = experiment: concentration in plasma after dosing; conditions: 10 min; dosed: Pyridine; 10 mg/kg; oral; Male; F344
Rat [21] = experiment: concentration in plasma after dosing; conditions: 10 min; dosed: Pyridine; 10 mg/kg; oral; Male; F344; remark: listed apart in the source
Rat [22] = experiment: concentration in plasma after dosing; conditions: 2 min; dosed: Pyridine; 10 mg/kg; iv; Male; F344
Rat [23] = experiment: concentration in plasma after dosing; conditions: dosed: Pyridine, 5 mg/kg, iv, Male, F344
Rat [24] = experiment: concentration in plasma after dosing; conditions: 3 h; dosed: alpha-Thujone; 25 mg/kg; oral; Male; Harlan Sprague Dawley
Rat [25] = experiment: concentration in brain after dosing; conditions: 1.5 h; dosed: alpha-Thujone; 50 mg/kg; oral; Female; Harlan Sprague Dawley
Rat [26] = experiment: concentration in brain after dosing; conditions: 5 min; dosed: alpha-Thujone; 25 mg/kg; oral; Male; Harlan Sprague Dawley
Rat [27] = experiment: concentration in brain after dosing; conditions: 3 h; dosed: alpha-Thujone; 50 mg/kg; oral; Female; Harlan Sprague Dawley
Rat [28] = experiment: concentration in brain after dosing; conditions: 1.5 h; dosed: alpha-Thujone; 50 mg/kg; oral; Female; Harlan Sprague Dawley; remark: listed apart in the source
Rat [29] = experiment: concentration in plasma after dosing; conditions: 2 min; dosed: alpha-Thujone; 25 mg/kg; oral; Male; Harlan Sprague Dawley
Rat [30] = experiment: concentration in plasma after dosing; conditions: 3 h; dosed: alpha-Thujone; 50 mg/kg; oral; Female; Harlan Sprague Dawley

O=C(O)COc1ccc(Cl)cc1Cl [2,4-Dichlorophenoxyacetic acid]
concentration in plasma [µg/mL], Hamster [1]
Conditions	2.0 mg/kg	8.0 mg/kg	40 mg/kg
0.25 h, iv	–	21.3	–
0.25 h, oral	7.56	16.5	68.5
0.5 h, oral	–	3.99	84.2
1 h, iv	–	1.05	–
1 h, oral	–	5.86	19.1
1.5 h, iv	–	0.915	–
1.5 h, oral	–	1.08	29.6
2 h, iv	–	0.186	–
2 h, oral	–	1.12	25.4
2.5 h, oral	1.93	–	–
2.5 min, iv	–	127	–
2.5 min, oral	0.217	–	–
4 h, oral	–	0.82	2.83
5 min, iv	–	77.1	–
5 min, oral	0.453	19.5	81.6
6 h, oral	–	1.35	2.7
10 min, iv	–	42.4	–
10 min, oral	2.08	–	–
20 min, iv	–	20.7	–
40 min, iv	–	3.98	–

Hamster [2]
Conditions	concentration in plasma [µg/mL]
0.25 h	57
0.5 h	88
1 h	40.7
1.5 h	16.6
2 h	12
4 h	3.73
5 min	26.6
6 h	1.4
10 h	34.3

O=C(c1ccccc1)c1ccc(O)cc1O [2,4-Dihydroxybenzophenone]
Conditions	concentration in plasma [µg/mL]
Mouse [3]	0.0327
Mouse [4]	0.0577
Mouse [6]	0.266
Rat [5]	1.54

Rat [7]
Conditions	concentration in plasma [µg/mL]
10 h	0.206
10 min	0.116

C=CCc1ccc(OC)c(OC)c1 [Methyleugenol]
concentration in plasma [µg/mL]
Conditions	0.25 h	1.5 h	5 h	5 min
Rat [8]	–	–	0.0169	0.211
Rat [9]	9.2	0.738	–	–

O=S(=O)([O-])C(F)(F)C(F)(F)C(F)(F)C(F)(F)C(F)(F)C(F)(F)F.[K+] [Perfluorohexane-1-sulphonic acid – potassium salt]
Conditions	concentration in brain [ng/g]	concentration in kidney [ng/g]	concentration in liver [ng/g]
Rat [10]	–	43700	–
Rat [11]	496	–	–
Rat [12]	1560	–	–
Rat [13]	–	–	33000

CCC1(c2ccccc2)C(=O)NCNC1=O [Primidone]
Conditions	concentration in plasma [µg/mL]
Rat [14]	70.3
Rat [15]	17.7
Rat [16]	7.8
Rat [17]	59.3
Rat [18]	17.8
Rat [19]	14

c1ccncc1 [Pyridine]
Conditions	concentration in plasma [µg/mL]
Rat [20]	5.48
Rat [21]	4.95
Rat [22]	1.31

Rat [23]
Conditions	concentration in plasma [µg/mL]
0.05 h	4.21
4 h	2.06

CC(C)[C@]12CC(=O)[C@H](C)[C@H]1C2 [alpha-Thujone]
Conditions	concentration in brain [ng/g]	concentration in plasma [ng/mL]
Rat [24]	–	131
Rat [25]	1360	–
Rat [26]	62.6	–
Rat [27]	615	–
Rat [28]	1020	–
Rat [29]	–	18
Rat [30]	–	201
